Measured values of several laboratories.
Each line is one published result; the experiments were not run side by side.

SMILES | test | test system | setting | solubility
C=CC[C@@]1(C)NC(=O)CNC(=O)[C@H](Cc2c[nH]c3ccccc23)NC(=O)[C@H](CC(=O)O)NC(=O)[C@H](CCC(N)=O)NC(=O)[C@H](Cc2c[nH]c3ccccc23)NC(=O)[C@H](C(C)C)NC(=O)[C@@H](NC(=O)[C@@H](NC(C)=O)[C@@H](C)CC)CSSC[C@@H](C(=O)N[C@H](C(N)=O)[C@@H](C)O)NC(=O)[C@H](CCCNC(=N)N)NC(=O)[C@H](Cc2c[nH]cn2)NC1=O |  | PBS | pH 7.4 | 3.35 mg/mL
O=C(CCCN1CCC2(CC1)C(=O)NCN2c1ccccc1)N(CC1CCCCC1)c1ccccc1 |  | PBS | 24 h, pH 7.4, 37 °C | 626 µM
O=c1[nH]c2ccccc2n1CCCN1CCC(n2c(=O)[nH]c3cc(Cl)ccc32)CC1 |  | FaSSIF | 24 h, pH 7.4, 37 °C | 0.135 mg/mL
CC[C@H](C)[C@H](NC(=O)[C@H](CO)NC(=O)[C@H](CCCNC(=N)N)NC(C)=O)C(=O)N[C@H]1CSSC[C@@H](C(=O)N[C@H](C(N)=O)[C@@H](C)O)NC(=O)[C@H](CCCNC(=N)N)NC(=O)[C@H](Cc2c[nH]cn2)NC(=O)[C@H](Cc2cccc3ccccc23)NC(=O)CNC(=O)[C@H](Cc2c[nH]c3ccccc23)NC(=O)[C@H](CC(=O)O)NC(=O)[C@H](CCC(N)=O)NC(=O)[C@H](Cc2cccc3ccccc23)NC(=O)[C@H](C(C)C)NC1=O |  | PBS | pH 7.4 | 0.2 mg/mL
Clc1ccc(CSc2nnc(-c3ccccn3)n2Cc2ccco2)cc1Cl |  | aqueous buffer | pH 5 | < 0.0001 mg/mL
COc1ccc2c(c1)NC(=O)CN2c1nc(C)nc2c1CCC2 |  | aqueous buffer | pH 7.4 | 0.0264 mg/mL
CC[C@H](C)[C@H](NC(=O)[C@H](CCCNC(=N)N)NC(=O)[C@H](CCC(=O)O)NC(C)=O)C(=O)N[C@H]1CSSC[C@@H](C(=O)N[C@H](C(N)=O)[C@@H](C)O)NC(=O)[C@H](CCCNC(=N)N)NC(=O)[C@H](Cc2c[nH]cn2)NC(=O)[C@H](Cc2cccc3ccccc23)NC(=O)CNC(=O)[C@H](Cc2c[nH]c3ccccc23)NC(=O)[C@H](CC(=O)O)NC(=O)[C@H](CCC(N)=O)NC(=O)[C@H](Cc2cccc3ccccc23)NC(=O)[C@H](C(C)C)NC1=O |  | PBS | pH 7.4 | 0.16 mg/mL
COc1ccc(NC(=O)N2CCCCN3[C@H](CN(C)C)[C@H](c4ccc(C#Cc5ccccc5)cc4)[C@@H]3C2)cc1 |  | aqueous buffer | pH 1 | 155 µM
O=C1C=C(N(Cc2ccc(Cl)nc2)CC(F)F)CO1 |  | methanol | 20 °C | > 250 mg/mL
CC(/C=C/[C@@H]1C[C@]2(CO2)CC(C)(C)O1)=C\C[C@H]1OC[C@@H](NC(=O)/C=C\[C@H](C)OC(=O)C(C)(C)C)CO1 | HPLC | PBS |  | > 10 µM
CC[C@H](C)[C@H](NC(C)=O)C(=O)N[C@H]1CSSC[C@@H](C(=O)N[C@H](C(N)=O)[C@@H](C)O)NC(=O)[C@H](CCCNC(=N)N)NC(=O)[C@H](Cc2cnc[nH]2)NC(=O)[C@H](Cc2cccc3ccccc23)NC(=O)CNC(=O)[C@H](Cc2c[nH]c3ccccc23)NC(=O)[C@H](CC(=O)O)NC(=O)[C@H](CCC(N)=O)NC(=O)[C@H](Cc2cn(C)c3ccccc23)NC(=O)[C@H](C(C)C)NC1=O |  | PBS | pH 7.4 | 0.11 mg/mL
COc1cc(C)c2[nH]cc(/C=N/NC(=N)NCCc3cccnc3)c2c1 |  | PBS | 2 h, pH 7.4 | 30.1 µM
